In paper PMC3158287 (Nature chemical biology, 2011):

Experiments:
OSBP-Myc-His = biological target: T1, OSBP-Myc-His (Homo sapiens, UniProt P22059); experiment: [3H]25-OHC charcoal-dextran binding assay, wild-type OSBP-Myc-His; conditions: read-out: Ki, OSBP-Myc-His; competition with 20 nM [3H]25-OHC; mean ± s.d.
T1 sequence (P22059 1-807): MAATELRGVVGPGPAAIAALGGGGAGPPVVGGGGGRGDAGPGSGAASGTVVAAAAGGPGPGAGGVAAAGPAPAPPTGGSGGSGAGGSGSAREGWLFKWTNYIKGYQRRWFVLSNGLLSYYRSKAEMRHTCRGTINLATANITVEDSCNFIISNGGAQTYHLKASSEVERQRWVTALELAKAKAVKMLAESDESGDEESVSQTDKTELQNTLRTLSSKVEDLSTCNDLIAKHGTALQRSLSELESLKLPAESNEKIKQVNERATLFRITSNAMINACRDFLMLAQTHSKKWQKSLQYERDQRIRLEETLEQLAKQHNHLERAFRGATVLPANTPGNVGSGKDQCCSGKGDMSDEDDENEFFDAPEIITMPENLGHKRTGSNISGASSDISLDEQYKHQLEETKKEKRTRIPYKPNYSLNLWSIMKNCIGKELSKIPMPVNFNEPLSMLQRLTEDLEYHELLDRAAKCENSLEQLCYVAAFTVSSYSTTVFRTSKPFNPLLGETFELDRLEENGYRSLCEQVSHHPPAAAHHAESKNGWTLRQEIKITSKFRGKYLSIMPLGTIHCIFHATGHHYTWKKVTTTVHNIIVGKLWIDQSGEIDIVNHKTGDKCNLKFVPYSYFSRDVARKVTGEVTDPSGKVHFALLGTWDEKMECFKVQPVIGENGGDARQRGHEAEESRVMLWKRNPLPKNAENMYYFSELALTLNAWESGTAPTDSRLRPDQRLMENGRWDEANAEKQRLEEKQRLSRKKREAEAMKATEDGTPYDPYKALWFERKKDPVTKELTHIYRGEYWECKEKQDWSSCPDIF

OSBP = biological target: T2, OSBP (Homo sapiens, UniProt P22059); experiment: OSBP localization by immunofluorescence microscopy, A549; type: cell-based; conditions: A549 cells
T2 sequence (P22059 1-807): T1 sequence (P22059 1-807)
Procedure, shortened: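 Cells on coverslips were grown 72 h, then given test compound or vehicle (4 h for HCT-116). They were fixed 10 min in 3.7% formaldehyde/PBS and permeabilised 5 min in 0.5% Triton X-100. Blocking used Image-iT FX, then 1% BSA/PBS. Rabbit anti-OSBP (N-terminus) and mouse anti-p230 were applied overnight at 4 °C, then Alexa Fluor secondaries for 60 min with Hoechst 33258. Imaging was by confocal microscopy.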

[1] = tested on: ceramide labeling in HCT-116 cells; experiment: Ceramide labeling, [3H]serine pulse labeling, HCT-116; type: cell-based, human; conditions: range of concentrations
[2] = tested on: HCT-116 p21^−/− cells stably transfected with shOSBP or shNT; experiment: OSBP shRNA knockdown and dose-shift experiment; type: cell-based, human; conditions: 72 h
Procedure, shortened: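 HCT-116 p21−/− cells were stably transfected with OSBP-targeting or nontargeting shRNA in the pSIREN-RetroQ vector. […] Values are mean ± s.d. of 3–4 experiments, compared with shNT cells by two-tailed Student's t-test.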

| SMILES | Ki (OSBP-Myc-His) [nM] | OSBP localization (OSBP) | Effect on ceramide labeling [1] | Sensitization by OSBP shRNA knockdown (GI50 shift shOSBP vs shNT) [2] |
| --- | --- | --- | --- | --- |
| COc1ccc(C(=O)O[C@H]2[C@H](O[C@@H]3[C@@H](OC(C)=O)[C@H](O[C@H]4C[C@H]5[C@@H]6CC=C7C[C@@H](O)CC[C@]7(C)[C@H]6CC[C@]5(C)[C@@]4(O)[C@H](C)C(=O)CCC(C)C)OC[C@@H]3O)OC[C@@H](O)[C@@H]2O)cc1 [OSW-1] | 26 | dispersal or vesiculation of OSBP | no effect | – |
| CC(C)=CCC/C(C)=C/Cc1c(O)cc(/C=C/c2cc(O)c3c(c2)C[C@@H]2C(C)(C)[C@H](O)[C@H](O)C[C@@]2(C)O3)cc1O [schweinfurthin A] | – | – | – | nine |
